According to ChEMBL document CHEMBL1129032, “Synthesis and phospholipase A2 inhibitory activity of thielocin B3 derivatives” (J Med Chem, 1996):

Experiments:
Phospholipase A2 = Phospholipase A2 (Homo sapiens, UniProt P04054); test: In vitro inhibition of human recombinant secretory Phospholipase A2 (group I).
Procedure, shortened: (§1)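 PLA2 enzymes: recombinant human group I or II, or group II purified from rat platelets (single ~14 kDa band on SDS-PAGE). Substrate was 1-palmitoyl-2-[1-14C]linoleoyl-PE diluted with egg-yolk PE to 2000 dpm/nmol. Reaction started by adding enzyme, adjusted so hydrolysis stayed below 20%. Compounds in DMSO (2% final) against a DMSO control. IC50 read graphically from % inhibition vs log concentration, three independent experiments in duplicate.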

[1] = biological target: T1, Phospholipase A2, membrane associated (Homo sapiens, UniProt P14555); test: In vitro inhibition of human recombinant secretory Phospholipase A2 (group II).; procedure, shortened: as §1
T1 sequence (P14555 whole entry): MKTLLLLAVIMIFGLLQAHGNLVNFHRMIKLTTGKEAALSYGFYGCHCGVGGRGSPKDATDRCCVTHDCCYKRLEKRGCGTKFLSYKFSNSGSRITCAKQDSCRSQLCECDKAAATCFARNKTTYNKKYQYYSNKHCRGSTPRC

[2] = biological target: T2, Phospholipase A2, membrane associated (Rattus norvegicus, UniProt P14423); test: In vitro inhibition of rat secretory Phospholipase A2 (group II).; procedure, shortened: as §1
T2 sequence (P14423 whole entry): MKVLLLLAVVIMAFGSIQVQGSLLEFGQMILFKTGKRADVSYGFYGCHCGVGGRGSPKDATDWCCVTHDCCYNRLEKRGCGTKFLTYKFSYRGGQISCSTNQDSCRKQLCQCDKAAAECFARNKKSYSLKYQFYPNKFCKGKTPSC

Rattus norvegicus [3] = species: Rattus norvegicus; test: Inhibition of A-23187 stimulated Thromboxane B2 production from rat platelets by 10 uM.; format: functional; design: scale not given: the % may be the effect or the level left
Procedure, shortened: (§2)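 Rat platelets from citrate-dextrose blood with PGE1 were sedimented and labelled with [3H]AA (20 µCi/mL, 2.0 h, room temperature), gel-filtered, and used at 5 × 10^8 cells/mL. Stimulation used A23187 2 µM (DMSO 0.4%) plus compound (DMSO 0.2%), stopped with 0.1 N HCl. [3H]AA and [3H]TXB2 were separated by TLC and counted. Result given as % of A23187-induced increase over DMSO control, mean ± SEM of three experiments.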

Rattus norvegicus [4] = species: Rattus norvegicus; test: Inhibition of A-23187 stimulated Arachidonic acid production from rat platelets by 10 uM.; format: functional; design: scale not given: the % may be the effect or the level left; procedure, shortened: as §2
[5] = biological target: T1, Phospholipase A2, membrane associated; test: In vitro inhibition of human recombinant secretory Phospholipase A2 (group II); No inhibition.; procedure, shortened: as §1
[6] = biological target: T2, Phospholipase A2, membrane associated; test: In vitro inhibition of rat secretory Phospholipase A2 (group II); No inhibition.; procedure, shortened: as §1

Chain of Phospholipase A2 (P04054 whole entry): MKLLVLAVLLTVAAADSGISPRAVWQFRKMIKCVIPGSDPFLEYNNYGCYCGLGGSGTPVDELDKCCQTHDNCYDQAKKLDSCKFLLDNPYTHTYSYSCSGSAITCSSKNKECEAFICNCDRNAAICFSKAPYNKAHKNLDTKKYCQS

Compound	IC50 (Phospholipase A2) [µM]	IC50 [1] [µM]	IC50 [2] [µM]	IC50 [5]	IC50 [6]	Activity (Rattus norvegicus [3]) [%]	Activity (Rattus norvegicus [4]) [%]
COc1c(C)c(OC(=O)c2c(C)c(C)c(OC(=O)CCC(=O)Oc3c(C)c(C)c(C(=O)Oc4c(C)c(C)c(C(=O)O)c(OC)c4C)c(OC)c3C)c(C)c2OC)c(C)c(C)c1C(=O)O	60	0.94	0.04				
COc1c(C)c(OC)c(C(=O)Oc2c(C)c(C)c(C(=O)O)c(OC)c2C)c(C)c1Cc1c(C)c(C(=O)Oc2c(C)c(C)c(C(=O)O)c(OC)c2C)c(OC)c(C)c1OC	90	2.8	4.6				
COc1c(C)c(OC(=O)c2c(C)c(C)c(OC(=O)c3cc(=O)cc(C(=O)Oc4c(C)c(C)c(C(=O)Oc5c(C)c(C)c(C(=O)O)c(OC)c5C)c(OC)c4C)o3)c(C)c2OC)c(C)c(C)c1C(=O)O	100	5.8	0.88			46.3	55.2
COc1c(C)c(OC(=O)c2c(C)c(C)c(OC(=O)/C=C/C(=O)Oc3c(C)c(C)c(C(=O)Oc4c(C)c(C)c(C(=O)O)c(OC)c4C)c(OC)c3C)c(C)c2OC)c(C)c(C)c1C(=O)O	> 100	2.2	0.33			65.8	70.7
COc1c(C)c(OC(=O)c2c(C)c(C)c(OC(=O)c3cccc(C(=O)Oc4c(C)c(C)c(C(=O)Oc5c(C)c(C)c(C(=O)O)c(OC)c5C)c(OC)c4C)c3)c(C)c2OC)c(C)c(C)c1C(=O)O	> 100	0.23	0.12			0.1	49.2
COc1c(C)c(OC)c(C(=O)Oc2c(C)c(C)c(C(=O)Oc3c(C)c(C)c(C(=O)O)c(OC)c3C)c(OC)c2C)c(C)c1Cc1c(C)c(C(=O)Oc2c(C)c(C)c(C(=O)Oc3c(C)c(C)c(C(=O)O)c(OC)c3C)c(OC)c2C)c(OC)c(C)c1OC	> 100	0.19	0.13				
Cc1c(O)c(Cc2c(C)c(C(=O)Oc3c(C)c(C)c(C(=O)Oc4c(C)c(C)c(C(=O)O)c(O)c4C)c(O)c3C)c(O)c(C)c2O)c(C)c(C(=O)Oc2c(C)c(C)c(C(=O)Oc3c(C)c(C)c(C(=O)O)c(O)c3C)c(O)c2C)c1O	> 100	2.4	0.95				
COc1c(C)c(OC(=O)c2c(C)c(C)c(OC(=O)c3c(C)c(CN[C@@H](C)c4ccccc4)c(O)c(C)c3O)c(C)c2OC)c(C)c(C)c1C(=O)O	60	0.84	0.36				
COc1ccc(Sc2ccc(OC)c(C(=O)Oc3c(C)c(C)c(C(=O)Oc4c(C)c(C)c(C(=O)OCOC(=O)C(C)(C)C)c(OC)c4C)c(OC)c3C)c2)cc1C(=O)Oc1c(C)c(C)c(C(=O)Oc2c(C)c(C)c(C(=O)OCOC(=O)C(C)(C)C)c(OC)c2C)c(OC)c1C	> 100			Not Active	Not Active		
COc1ccc([S+]([O-])c2ccc(OC)c(C(=O)Oc3c(C)c(C)c(C(=O)Oc4c(C)c(C)c(C(=O)O)c(OC)c4C)c(OC)c3C)c2)cc1C(=O)Oc1c(C)c(C)c(C(=O)Oc2c(C)c(C)c(C(=O)O)c(OC)c2C)c(OC)c1C	11	0.26	0.12				
COc1ccc(Sc2ccc(OC)c(C(=O)Oc3c(C)c(C)c(C(=O)O)c(OC)c3C)c2)cc1C(=O)Oc1c(C)c(C)c(C(=O)O)c(OC)c1C	> 100	4.8	2.5				
COc1ccc(Oc2ccc(OC)c(C(=O)Oc3c(C)c(C)c(C(=O)O)c(OC)c3C)c2)cc1C(=O)Oc1c(C)c(C)c(C(=O)O)c(OC)c1C	> 100	75	3.4				
CC1=C(CC/C(C)=C/CCC2=CC[C@H](C3=CC(=O)O[C@H]3O)O[C@H]2O)C(C)(C)CCC1 [MANOALIDE]		1.5	2				
CCN(CC)CCCC(C)Nc1c2ccc(Cl)cc2nc2ccc(OC)cc12 (stereo not drawn) [QUINACRINE]		76	320				

Continued, in another order:

IC50 (Phospholipase A2) [µM]	IC50 [1] [µM]	IC50 [2] [µM]	IC50 [5]	IC50 [6]	Compound	Activity (Rattus norvegicus [3]) [%]	Activity (Rattus norvegicus [4]) [%]
55	0.13	0.049			COc1ccc(Sc2ccc(OC)c(C(=O)Oc3c(C)c(C)c(C(=O)Oc4c(C)c(C)c(C(=O)O)c(OC)c4C)c(OC)c3C)c2)cc1C(=O)Oc1c(C)c(C)c(C(=O)Oc2c(C)c(C)c(C(=O)O)c(OC)c2C)c(OC)c1C	0	2.8
100	4.1	2.1			COc1ccc(Sc2ccc(OC)c(C(=O)Oc3c(C)c(C)c(C(=O)Oc4c(C)c(C)c(C(=O)O)c(OC)c4C)c(OC)c3C)c2)cc1C(=O)O		
> 100	3	3			COc1c(C)c(OC)c(C(=O)O)c(C)c1Cc1c(C)c(C(=O)Oc2c(C)c(C)c(C(=O)Oc3c(C)c(C)c(C(=O)O)c(OC)c3C)c(OC)c2C)c(OC)c(C)c1OC		
6.6	0.24	0.035			COc1cc(OC)c(C(=O)Oc2c(C)c(C)c(C(=O)Oc3c(C)c(C)c(C(=O)O)c(OC)c3C)c(OC)c2C)cc1Oc1cc(C)c(OC)c(C(=O)Oc2c(C)c(C)c(C(=O)Oc3c(C)c(C)c(C(=O)O)c(OC)c3C)c(OC)c2C)c1	0	19.7
9	0.069	0.05			COc1ccc(S(=O)(=O)c2ccc(OC)c(C(=O)Oc3c(C)c(C)c(C(=O)Oc4c(C)c(C)c(C(=O)O)c(OC)c4C)c(OC)c3C)c2)cc1C(=O)Oc1c(C)c(C)c(C(=O)Oc2c(C)c(C)c(C(=O)O)c(OC)c2C)c(OC)c1C		
6.5	0.1	0.042			COc1ccc(Oc2ccc(OC)c(C(=O)Oc3c(C)c(C)c(C(=O)Oc4c(C)c(C)c(C(=O)O)c(OC)c4C)c(OC)c3C)c2)cc1C(=O)Oc1c(C)c(C)c(C(=O)Oc2c(C)c(C)c(C(=O)O)c(OC)c2C)c(OC)c1C	0	9
135	12	0.0033			COc1c(C)c(OC(=O)c2c(C)c(C)c(OC(=O)C3=C(C)[C@@](C)(O)C4(O)Oc5c(C)c(OC)c(C(=O)Oc6c(C)c(C)c(C(=O)O)c(OC)c6C)c(C)c5C[C@@]4(C)C3=O)c(C)c2OC)c(C)c(C)c1C(=O)O (stereo partly drawn) [THIELOCIN A1]		
18	0.076	0.012			COc1c(C)c(OC(=O)c2c(C)c(C)c(OC(=O)c3c(C)cc(O)c(Cc4c(C)c(C(=O)Oc5c(C)c(C)c(C(=O)Oc6c(C)c(C)c(C(=O)O)c(OC)c6C)c(OC)c5C)c(O)c(C)c4O)c3O)c(C)c2OC)c(C)c(C)c1C(=O)O [THIELOCIN B3]	43.7	60.3
